Reference: PMC12766539 (Molecular pharmaceutics, 2022)

Experiments:
[1] = test system: 31 clinical strains of S. aureus (5 methicillin-susceptible, 26 resistant); assay: MIC against a panel of 31 clinical strains of S. aureus; type: cell-based, Staphylococcus aureus; settings: ~10^5 CFU/mL, negative control
Summary of the method: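 Exponential-phase bacteria were diluted to ~10⁵ CFU/mL in TSB or MHB and added to serially diluted test compound (in water). Plates were incubated at 37°C for 20 h and growth was read as absorbance at 600 nm. Water-only wells served as the untreated control and medium as the blank.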

pUC19 plasmid = assay: DNA gel retardation experiment; type: binding; settings: two peptide concentrations (Figure S2)
[2] = test system: S. aureus USA300 LAC infection; assay: Invertebrate wax moth infection model; type: in vivo, Galleria mellonella; settings: 64 mg/kg, 1×10^6 CFU/insect, 30 per group, 5 days
Summary of the method: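 Galleria mellonella larvae (~250 mg; 30 per group) were injected with test compound at 64 mg/kg in phosphate buffer 2 h before infection with S. aureus USA300 at 1×10⁶ CFU/insect. Larvae were kept at room temperature and scored live or dead daily for 5 days. Survival was compared by log-rank test.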

## RIVQRIKDFL [RI-10]
[1]
  inhibitory activity at 32 μM: did not show any inhibitory activity
pUC19 plasmid
  DNA retardation in the well: unable to retard DNA
[2]
  protection of the animals from infection-caused death: did not protect the animals
